Measurements reported in ChEMBL document CHEMBL1781963, “Discovery of novel hepatoselective HMG-CoA reductase inhibitors for treating hypercholesterolemia: a bench-to-bedside case study on tissue selective drug distribution” (Bioorg Med Chem Lett, 2011).

Legend:
[1] = target: T1, OATP1B2 (Rattus norvegicus, UniProt Q9QZX8); assay: Drug uptake by rat hepatic OATP1B2 transporters expressed in CHO cells at 10 uM relative to wild type CHO cells; format: ADME, cell-based; details: CHO cells expressing rat OATP1B2, read-out: FC
T1 sequence (Q9QZX8 whole entry): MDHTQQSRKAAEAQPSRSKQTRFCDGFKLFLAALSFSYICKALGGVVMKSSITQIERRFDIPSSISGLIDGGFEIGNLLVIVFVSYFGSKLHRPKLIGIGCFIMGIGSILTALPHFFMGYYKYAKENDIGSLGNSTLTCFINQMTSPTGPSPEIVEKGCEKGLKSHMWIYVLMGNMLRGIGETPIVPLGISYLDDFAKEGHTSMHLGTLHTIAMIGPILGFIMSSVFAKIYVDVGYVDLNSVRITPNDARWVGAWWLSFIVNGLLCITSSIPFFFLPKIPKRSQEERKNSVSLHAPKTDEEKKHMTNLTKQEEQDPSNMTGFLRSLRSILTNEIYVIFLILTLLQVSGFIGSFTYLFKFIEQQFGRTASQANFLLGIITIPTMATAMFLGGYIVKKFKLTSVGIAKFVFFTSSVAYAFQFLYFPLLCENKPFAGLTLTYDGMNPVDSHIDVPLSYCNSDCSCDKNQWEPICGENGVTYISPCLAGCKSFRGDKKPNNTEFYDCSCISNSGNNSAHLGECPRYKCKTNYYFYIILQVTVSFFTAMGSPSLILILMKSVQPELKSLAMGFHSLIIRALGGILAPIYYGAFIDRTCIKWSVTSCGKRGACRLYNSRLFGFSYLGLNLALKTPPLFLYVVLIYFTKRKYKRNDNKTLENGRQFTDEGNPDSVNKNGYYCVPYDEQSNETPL
How it was run: (§1)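 Individual hepatic OATP transporters were over-expressed in CHO or HEK293 cells: rat rOatp1a1, rOatp1a4 and rOatp1b2, and human hOATP1B1, hOATP1B3 and hOATP2B1. Substrate uptake is expressed as fold difference relative to the wild-type parental line. Rosuvastatin/pravastatin served as positive control and midazolam as negative control in each assay.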

[2] = target: T2, OATP2B1 (Homo sapiens, UniProt O94956); assay: Drug uptake by human hepatic OATP2B1 transporter expressed in HEK293 cells at 10 uM relative to wild-type HEK293 cells; format: ADME, cell-based; details: HEK293 cells expressing OATP2B1, read-out: FC; how it was run: as §1
T2 sequence (O94956 whole entry): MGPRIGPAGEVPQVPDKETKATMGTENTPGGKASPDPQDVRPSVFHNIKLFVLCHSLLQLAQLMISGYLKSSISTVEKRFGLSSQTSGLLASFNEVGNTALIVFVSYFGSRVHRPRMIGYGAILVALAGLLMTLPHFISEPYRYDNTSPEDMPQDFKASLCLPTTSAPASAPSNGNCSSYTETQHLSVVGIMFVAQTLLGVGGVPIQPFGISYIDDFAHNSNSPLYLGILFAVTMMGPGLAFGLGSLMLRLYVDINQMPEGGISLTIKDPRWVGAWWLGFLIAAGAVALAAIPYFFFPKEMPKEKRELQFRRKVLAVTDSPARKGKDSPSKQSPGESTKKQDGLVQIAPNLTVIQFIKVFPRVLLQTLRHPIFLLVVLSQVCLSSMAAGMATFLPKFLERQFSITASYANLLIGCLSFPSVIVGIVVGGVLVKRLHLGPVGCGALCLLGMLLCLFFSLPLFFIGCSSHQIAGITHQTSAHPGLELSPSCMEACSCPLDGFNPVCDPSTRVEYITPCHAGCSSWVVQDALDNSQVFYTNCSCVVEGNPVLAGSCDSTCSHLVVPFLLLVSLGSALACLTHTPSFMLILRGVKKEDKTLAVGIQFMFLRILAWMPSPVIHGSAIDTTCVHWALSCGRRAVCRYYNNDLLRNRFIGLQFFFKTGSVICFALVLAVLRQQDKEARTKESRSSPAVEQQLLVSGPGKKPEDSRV

[3] = target: T3, OATP1B3 (Homo sapiens, UniProt Q9NPD5); assay: Drug uptake by human hepatic OATP1B3 transporter expressed in HEK293 cells at 10 uM relative to wild-type HEK293 cells; format: ADME, cell-based; details: HEK293 cells expressing OATP1B3, read-out: FC; how it was run: as §1
T3 sequence (Q9NPD5 whole entry): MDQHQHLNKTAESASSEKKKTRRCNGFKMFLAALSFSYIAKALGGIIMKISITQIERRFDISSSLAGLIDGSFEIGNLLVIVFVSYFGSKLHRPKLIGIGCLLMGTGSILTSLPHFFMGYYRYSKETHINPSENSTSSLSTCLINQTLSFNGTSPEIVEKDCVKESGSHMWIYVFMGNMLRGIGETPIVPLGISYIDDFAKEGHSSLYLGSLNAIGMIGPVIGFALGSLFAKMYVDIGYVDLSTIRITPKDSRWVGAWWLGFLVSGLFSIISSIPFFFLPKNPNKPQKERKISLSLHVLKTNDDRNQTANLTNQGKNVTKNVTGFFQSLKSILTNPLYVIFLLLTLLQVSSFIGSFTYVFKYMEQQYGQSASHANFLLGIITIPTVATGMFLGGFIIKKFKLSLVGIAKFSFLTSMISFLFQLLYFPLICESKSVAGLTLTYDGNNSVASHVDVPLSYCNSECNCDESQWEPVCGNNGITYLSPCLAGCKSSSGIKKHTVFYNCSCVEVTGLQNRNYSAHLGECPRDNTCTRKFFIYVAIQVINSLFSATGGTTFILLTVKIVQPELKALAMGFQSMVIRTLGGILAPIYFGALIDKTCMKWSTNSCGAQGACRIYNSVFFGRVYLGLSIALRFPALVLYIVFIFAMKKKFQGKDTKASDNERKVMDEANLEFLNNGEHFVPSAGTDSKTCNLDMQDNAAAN

[4] = system: Cavia porcellus; assay: Hypolipidemic activity in chow fed Hartley guinea pig assessed as reduction of LDL level administered orally for 7 days measured on day 8 after 2 hrs post dose; format: functional; details: po
How it was run: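 Guinea pigs were dosed daily for seven days and sacrificed 2 h after the final dose. Plasma LDL was measured and reported as mean ± SEM % change from the control group, n = 8/group.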

[5] = Fraction unbound in human plasma at 0.5 ug/ml; format: ADME, cell-free
How it was run: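 Unbound fraction in rat, dog or human plasma, measured at a drug concentration of 0.5 μg/mL.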

Compound	uptake ratio at 10 µM [1]	uptake ratio at 10 µM [2]	uptake ratio at 10 µM [3]	ED50 [4]	fraction unbound at 0.5 ug/ml [5]
Cc1ncc2n1-c1ccc(Cl)cc1C(c1ccccc1F)=NC2 [MIDAZOLAM]	1.3	0.7	1.1		
CC[C@H](C)C(=O)O[C@H]1C[C@H](O)C=C2C=C[C@H](C)[C@H](CC[C@@H](O)C[C@@H](O)CC(=O)O)[C@H]21 [PRAVASTATIN]	7		32.8	73.3 mg/kg	
Cc1ccc(CNC(=O)c2nn(-c3ccc(F)cc3)c(CC[C@@H](O)C[C@@H](O)CC(=O)O)c2C(C)C)cc1	2.6	1.4	5	3.6 mg/kg	0.051
O=C([O-])C[C@H](O)C[C@H](O)CCn1c(-c2ccc(F)cc2)nc(C(=O)NCc2cccc(F)c2)c1C1CC1.[Na+]	1.7	6.8	36.4	5.9 mg/kg	0.29
CC(C)c1nc(N(C)S(C)(=O)=O)nc(-c2ccc(F)cc2)c1/C=C/[C@@H](O)C[C@@H](O)CC(=O)O [ROSUVASTATIN]		6.6	11.1	13.5 mg/kg	0.17
